According to ChEMBL document CHEMBL1125548, “Synthesis and pharmacological studies of N-substituted 6-[(2-aminoethyl)amino]-1,3-dimethyl-2,4(1H,3H)-pyrimidinediones, novel class III antiarrhythmic agents” (1992):

Assays:
[1] = tested on: Canis familiaris; experiment: The percentage change of the duration of action potential at 75% repolarization was measured before and after the administration at 3.0 ug/mL; format: functional, Canis lupus familiaris
In short: (§1)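 Canine right-ventricular Purkinje fibers (mongrel dogs 7–11 kg, thiopental-anesthetized) superfused with Tyrode's (pH 7.5, 36 °C, gassed 95% O2/5% CO2). Compounds diluted from 1 mM water stock and added cumulatively. Readings taken 20 min after solution exchange. Result given as percent change in action potential duration.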

[2] = tested on: Canis familiaris; experiment: The percentage change of the duration of action potential at 75% repolarization was measured before and after the administration at 1.0 ug/mL; format: functional, Canis lupus familiaris; in short: as §1
[3] = tested on: Canis familiaris; experiment: Concentration required for 50% inhibition of tachycardia induced by isoproterenol (0.5ug/mL, iv) in anesthetized dog; format: functional; details: Canis lupus familiaris, read-out: ID50 (the source's name)
[4] = tested on: Canis familiaris; experiment: Percentage change of the duration of action potential at 75% repolarization was measured before and after the administration at 10.0 ug/mL; format: functional, Canis lupus familiaris; in short: as §1

Row | Compound | APD75 [1] | APD75 [2] | ED50 [3] | APD75 [4]
1 | Cl.Cl.Cn1c(N2CCN(CCCOc3ccc(N)cc3)CC2)cc(=O)n(C)c1=O | 4% | – | – | –
2 | Cl.Cn1c(N2CCN(CCc3ccc([N+](=O)[O-])cc3)CC2)cc(=O)n(C)c1=O | – | 43% | – | –
3 | Cl.Cl.Cn1c(N2CCN(CC(O)COc3ccccc3)CC2)cc(=O)n(C)c1=O (configuration not stated) | 13.7% | 3.5% | > 5 mg/kg | –
4 | CCN(CC)CCNC(=O)c1ccc(NS(C)(=O)=O)cc1 [SEMATILIDE] | 29% | 19% | – | –
5 | Cn1c(NCCNCC(O)COc2ccccc2F)cc(=O)n(C)c1=O (configuration not stated) | 8.3% | 4.1% | 0.003 mg/kg | 15.6%
6 | CSc1ccccc1OCCCN1CCN(c2cc(=O)n(C)c(=O)n2C)CC1.Cl | 0% | 0% | – | 0%
7 | CS(=O)(=O)O.Cn1c(N2CCN(CCCOc3ccccc3)CC2)cc(=O)n(C)c1=O | 22% | 7% | > 5 mg/kg | –
